hERG rescue = hERG rescue from dofetilide block, primary screen, cell-based, CHO-hERG, FluxOR thallium flux, dofetilide IC70 | Voltage-gated inwardly rectifying potassium channel KCNH2 (Homo sapiens), Q12809 | activation (rescue from dofetilide block), less the hit threshold, % at 10 µM | dofetilide IC70 present | actives 0.51% (n = 310,000);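 active means activation above the mean of controls blocked by dofetilide plus 5 SD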;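 further: thallium influx through hERG after potassium depolarization seen as dye fluorescence rise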
KCNK3 inh = human KCNK3 channel inhibitors, primary screen, CHO cells, FluxOR thallium flux, B-score | FluxOR fluorescence; active compounds read low | Potassium channel subfamily K member 3 (Homo sapiens), O14649 | actives 0.84% (n = 340,000) | B-score at 10 µM;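 active means B-score under library mean minus 4 SD, starting fluorescence ratio at most library mean plus 5 SD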;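 further: more negative B-score means stronger inhibition of thallium flux through KCNK3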
KCNK9 inh = KCNK9 potassium channel inhibitors, primary screen, HEK293 cells, thallium flux | Potassium channel subfamily K member 9 (Homo sapiens), Q9NPC2 | FluxOR thallium flux fluorescence; active compounds read low | B-score at 10 µM | actives 1.2% (n = 310,000);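 active means ratio B-score over 3 SD below the library mean, with starting fluorescence within 5 SD of its mean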;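 further: negative B-score means less thallium flux so channel inhibition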
KCNQ1 block = inhibitors of human KCNQ1 channel, primary screen, cell-based, thallium flux, high-throughput; Potassium voltage-gated channel subfamily KQT member 1 (Homo sapiens), P51787; CHO-K1 KCNQ1, FluxOR thallium flux fluorescence; active compounds read high; B-score at 10 µM; actives 1.3% (n = 310,000);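 active means compounds whose thallium flux B-score, printed positive for inhibition, exceeds three library SD while starting fluorescence stays within three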;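 further: channel opened by potassium depolarization with thallium stimulus after 20 min compound exposure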
Target sequence (P51787 whole entry, looked up): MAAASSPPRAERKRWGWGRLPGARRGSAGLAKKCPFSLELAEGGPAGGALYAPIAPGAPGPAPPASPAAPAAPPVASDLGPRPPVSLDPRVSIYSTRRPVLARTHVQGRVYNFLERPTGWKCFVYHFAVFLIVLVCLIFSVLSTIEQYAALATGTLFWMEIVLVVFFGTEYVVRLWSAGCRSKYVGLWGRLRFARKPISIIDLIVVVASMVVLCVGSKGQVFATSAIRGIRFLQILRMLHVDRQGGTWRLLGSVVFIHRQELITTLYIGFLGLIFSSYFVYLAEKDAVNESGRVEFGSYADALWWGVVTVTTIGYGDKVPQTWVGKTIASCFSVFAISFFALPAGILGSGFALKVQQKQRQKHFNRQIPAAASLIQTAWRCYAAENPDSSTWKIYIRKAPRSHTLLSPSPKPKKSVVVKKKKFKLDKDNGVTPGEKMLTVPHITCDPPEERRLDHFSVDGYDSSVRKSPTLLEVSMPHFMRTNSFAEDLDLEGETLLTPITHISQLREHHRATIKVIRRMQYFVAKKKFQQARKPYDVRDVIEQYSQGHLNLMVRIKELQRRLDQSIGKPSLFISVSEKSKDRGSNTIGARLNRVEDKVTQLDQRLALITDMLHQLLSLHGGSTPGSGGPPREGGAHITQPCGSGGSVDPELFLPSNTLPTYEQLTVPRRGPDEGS
KCNQ1 act = potentiators or activators of KCNQ1 channel, primary screen, cell-based, thallium flux, high-throughput | B-score at 10 µM | CHO-K1 KCNQ1, thallium flux FluxOR fluorescence; active compounds read high | AID 2648, 2010 | actives 0.35% (n = 310,000);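 active means fluorescence ratio B-score, a plate-corrected score, at least three library SD, with initial intensity B-score within 5 SD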
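System: Stable KCNQ1 CHO-K1 line | Incubation: 90 min dye loading and 20 min compound exposure, both at room temperature | Measure: Ratio B score | Medium: Assay buffer for compound exposure, DMSO matched across wells | Compound dosing: Single-concentration screen | Probe or stimulus: K+/Tl+ depolarizing stimulus | Measured by: Kinetic FluxOR fluorescence, 10 s baseline plus 110 s post-stimulus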
Numbers without * were called inactive; i = inactive; · = no result given. Rows were chosen to be rich in hits. Some 3.1% of all compounds tested hit in one or more screens of this group.

SMILES	hERG rescue	KCNK3 inh	KCNK9 inh	KCNQ1 block	KCNQ1 act
CC(C)(C)C1=CC(O)(c2ccccc2)C=C(C(C)(C)C)C1=O	-13	i	i	8*	i
O=C(Nc1nccs1)c1ccc(COc2ccc(F)cc2)o1	-1	i	i	i	i
CC(C)(C)S(=O)(=O)N1C[C@@H]2CC/C=C\C/C=C\2[C@H]1CCO	·	i	·	·	·
CCCC(c1nnnn1C(C)(C)CC)N(Cc1ccco1)Cc1cc2ccc(OC)cc2[nH]c1=O (centres undefined)	-10	i	-6.8*	i	i
CC(=O)c1ccc(NC(=O)Nc2ccncc2)cc1	4.8*	i	i	i	i
Cc1ccccc1NC(=O)c1nn(C)c(C(=O)Nc2ccccc2C)c1[N+](=O)[O-]	-2	i	i	i	i
CC(OC(=O)c1ccc(F)cc1)C(=O)Nc1nc(-c2cccc([N+](=O)[O-])c2)cs1 (centres undefined)	-5	i	-7.4*	i	i
CN(CC(=O)Nc1cccc(F)c1)C(=O)COc1cccc2c1OC(C)(C)C2	-18	i	i	i	i
COc1ccc(C(CC(=O)c2ccc(C)cc2)Nc2ccc([N+](=O)[O-])cc2)cc1 (centres undefined)	-8	i	i	6*	i
C=CCn1c(=S)[nH]c2ccc(Br)cc2c1=O	10*	i	i	i	19*
Cc1csc(=O)n1CC(=O)Nc1nc2ccccc2s1	·	i	·	·	·
CCCCn1c(NC(=O)c2ccc(F)cc2)c(C#N)c2nc3ccccc3nc21	-14	·	i	6*	i
Cc1ccc2c(c1)C(C)CC(C)(C)N2C(=O)NC1CCCCC1 (centres undefined)	-14	i	i	i	i
Cc1c(C(=O)NN)[nH]c2ccc([N+](=O)[O-])cc12	-7	i	i	i	i
O=C(CN1CCCc2ccccc21)N/N=C/c1c(O)ccc2ccccc12	-5	i	i	7*	i
COc1ccccc1C(C)NC(=O)c1ccccc1SCC(=O)N1CCCC1 (centres undefined)	-16	i	i	i	i
O=C(NNC(=S)Nc1ccc(Br)cc1)c1ccc(N2CCOCC2)c([N+](=O)[O-])c1	-13	i	i	9*	i
CCOC(=O)c1c(-c2ccccc2)csc1NC(=S)NC	8.9*	i	i	i	38*
COc1ccc(OCC(=O)NNC(=O)c2ccccc2OCc2c(C)noc2C)cc1	-15	i	-7.5*	i	i
Cn1ccnc1C(=O)c1cccc([N+](=O)[O-])c1	-6	i	i	i	8*
COc1ccc(C(=O)NNC(=O)C(=O)Nc2ccc(C)c(Cl)c2)cc1	97*	i	i	i	58*
COc1ccc(OC)c(C2=C/C(=C/c3ccccn3)C(=O)O2)c1	-15	i	-7.6*	i	i
Cn1c(SCC(=O)Nc2ccc3c(c2)n(C)c(=O)n3C)nnc1-c1ccncc1	-16	i	i	i	i
COc1cccc(/C=C2\NC(=O)NC2=O)c1O	-13	i	i	i	i
S=c1[nH]cnc2scc(-c3ccc(Cl)cc3)c12	23*	i	i	i	19*
SMILES	hERG rescue	KCNK3 inh	KCNK9 inh	KCNQ1 block	KCNQ1 act
CCOc1ccccc1NC(=O)NC1CC2CCCC(C1)N2Cc1nnnn1CCc1ccccc1 (centres undefined)	-7	-9.1*	i	i	i
O=[N+]([O-])c1ccc(S(=O)(=O)Nc2nc(-c3ccccc3)cs2)cc1	-10	i	i	i	i
COc1ccc(N=C2S/C(=C\c3ccc(OC(C)C(=O)O)c(OC)c3)C(=O)N2CCc2c[nH]c3ccccc23)cc1 (centres undefined)	-14	i	i	11*	i
O=C(COC(=O)CCSc1ccc(F)cc1)NCc1ccc(F)cc1	·	i	·	·	·
CN(C)S(=O)(=O)c1cccc(NC(=O)COC(=O)/C=C/c2ccc([N+](=O)[O-])cc2)c1	8.1*	i	i	i	i
CCOC(=O)c1ccccc1NC(=O)Cn1c(-c2nonc2N)nc2ccccc21	-17	i	-7.6*	i	i
O=C(OCCOc1cccc(Cl)c1)c1ccc2ncsc2c1	-13	i	i	i	i
CCOC(=O)c1ccccc1NC(=O)C1CC(=O)N(C2CCCC2)C1 (centres undefined)	·	i	·	·	·
Cc1ccc(C(=O)CCc2ccc(N)cc2)cc1	-9	i	i	i	i
O=C(NCc1ccc2c(c1)OCO2)c1ccc(COc2cc(Cl)ccc2Cl)o1	-11	i	i	i	i
CCCCn1c(=O)n(Cc2cccc(F)c2)c(=O)c2c1ncn2Cc1ccco1	-7	-10*	i	i	i
O=C(Nc1cc(C(F)(F)F)ccc1Cl)C(Sc1ccccn1)c1ccccc1 (centres undefined)	3	i	-8.1*	i	i
c1ccc([C@H]2CN3C(=N2)Sc2ccccc23)cc1	·	i	·	·	·
COC(=O)c1ccc(N2C(=O)CC(SCC(=O)Nc3ccc(OC)cc3)C2=O)cc1 (centres undefined)	-10	i	i	i	i
COC(=O)/C=C/S(=O)(=O)c1ccc(NC(C)=O)cc1	-21	i	i	6*	i
CCc1cc(C(=O)N2CCN(C(=O)c3ccccc3)CC2)sc1C	·	i	·	·	·
Cc1c(C(=O)C(=O)NCc2ccco2)c2ccccc2n1C	-7	i	i	i	i
CCCCOc1ccc(C(=O)N/N=C/c2cn[nH]c2-c2ccc(OC)c(OC)c2)cc1	-16	i	i	i	i
Cc1cc(C)cc(NC(=S)N2CC(C)OC(C)C2)c1 (centres undefined)	-7	i	i	i	i
Cc1ccc(NC(=O)CCSc2nnc(Cc3ccccc3)o2)cc1	3	i	i	i	i
Cc1ccccc1N(C(=O)c1cccs1)c1nc2ccccc2s1	-7	i	i	7*	i
O=C(NC(=S)NCCC1=CCCCC1)c1ccc(Br)o1	20*	i	i	i	33*
CC(C)(C)c1ccc(C(=O)NC(=O)COC(=O)c2ccc(Br)o2)cc1	·	i	·	·	·
COC(=O)c1nn(C23CC4CC(CC(C4)C2)C3)c2c1C(=O)N(c1ccc(Br)cc1)C2=O	-10	i	i	6*	i
Cc1nn(-c2ccccc2)c(N2CCCC2)c1/C=N/NC(=O)c1cc2ccccc2cc1O	-26	i	i	11*	i
